Measurements published in ChEMBL document CHEMBL1811848 (Bioorg Med Chem Lett, 2011).

Assays:
[1] = test system: Rattus norvegicus; assay: Toxicity in male Wistar rat assessed as albumin level at 3 mg/kg, po measured after 28 days (reference value: 3.66 +/- 0.10 g.dl); assay type: organism-based; design: dose 3 mg/kg, route oral; conditions: in vivo, 672 h
[2] = test system: Rattus norvegicus; assay: Toxicity in male Wistar rat assessed as ALP level at 30 mg/kg, po measured after 28 days (reference value: 243.88 +/- 20.34 U/L); conditions: in vivo, 672 h
[3] = test system: Rattus norvegicus; assay: Toxicity in male Wistar rat assessed as Glucose level at 3 mg/kg, po measured after 28 days (reference value: 70 +/- 3.49 mg/dl); assay type: organism-based; design: dose 3 mg/kg, route oral; conditions: in vivo, 672 h
[4] = test system: Rattus norvegicus; assay: Toxicity in male Wistar rat assessed as kidney to body weight ratio at 30 mg/kg, po measured after 28 days (reference value: 0.745 +/- 0.012); assay type: organism-based; design: dose 30 mg/kg, route oral; conditions: in vivo, 672 h
[5] = test system: Rattus norvegicus; assay: Toxicity in female Wistar rat assessed as heart to body weight ratio at 30 mg/kg, po measured after 28 days (reference value: 0.403 +/- 0.010); assay type: organism-based; design: dose 30 mg/kg, route oral; conditions: in vivo, 672 h
[6] = test system: Mus musculus; assay: Hypolipidemic activity in Swiss albino mouse assessed as reduction in triglyceride level at 3 mg/kg, po; assay type: functional; design: scale not given: the % may be the effect or the level left
[7] = test system: Mus musculus; assay: Antihyperglycemic activity in db/db mouse assessed as reduction in plasma glucose level at 0.01 mg/kg, po; assay type: functional; design: scale not given: the % may be the effect or the level left
[8] = test system: Rattus norvegicus; assay: Toxicity in female Wistar rat assessed as uterus to body weight ratio at 3 mg/kg, po measured after 28 days (reference value: 0.233 +/- 0.041); assay type: organism-based; design: dose 3 mg/kg, route oral; conditions: in vivo, 672 h
[9] = test system: Rattus norvegicus; assay: Toxicity in male Wistar rat assessed as SGPT level at 30 mg/kg, po measured after 28 days (reference value: 34.24 +/- 2.13 U/L); assay type: organism-based; design: dose 30 mg/kg, route oral; conditions: in vivo, 672 h
[10] = species on record: Mus musculus; assay: Hypolipidemic activity in db/db mouse assessed as reduction in triglyceride level; assay type: functional
[11] = target: T1, Peroxisome proliferator-activated receptor gamma (Homo sapiens, UniProt P37231); assay: Transactivation of human PPARgamma expressed in human HepG2 cells co-transfected with PPRE3-TK-Luc by luciferase reporter gene assay; assay type: cell-based
T1 sequence (P37231 whole entry): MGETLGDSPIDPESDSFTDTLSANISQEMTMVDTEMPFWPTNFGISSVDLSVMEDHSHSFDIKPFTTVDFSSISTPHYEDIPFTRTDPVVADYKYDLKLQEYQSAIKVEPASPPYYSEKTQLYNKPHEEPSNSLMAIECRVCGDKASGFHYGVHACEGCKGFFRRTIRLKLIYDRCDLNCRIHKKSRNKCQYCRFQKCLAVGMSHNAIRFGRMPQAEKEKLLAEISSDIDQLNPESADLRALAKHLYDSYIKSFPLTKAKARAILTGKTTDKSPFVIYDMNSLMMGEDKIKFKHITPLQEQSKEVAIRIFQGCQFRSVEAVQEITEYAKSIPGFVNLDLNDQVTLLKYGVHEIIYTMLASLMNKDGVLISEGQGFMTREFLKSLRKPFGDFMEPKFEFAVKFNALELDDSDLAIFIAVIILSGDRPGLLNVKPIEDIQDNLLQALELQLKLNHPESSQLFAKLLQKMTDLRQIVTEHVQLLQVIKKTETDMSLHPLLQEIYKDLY
Procedure, shortened: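 HepG2 cells transfected with pSG5 vector carrying hPPARα, hPPARγ or hPPARδ cDNA, co-transfected with PPRE3-TK-luc. Firefly luciferase activity measured with a commercial kit. β-galactosidase activity read on an ELISA reader. Controls: WY14643 (α), rosiglitazone (γ), GW501516 (δ).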

[12] = target: T2, Peroxisome proliferator-activated receptor gamma (Homo sapiens) (UniProt P37231); assay: Transactivation of human PPARgamma expressed in human HepG2 cells co-transfected with PPRE3-TK-Luc by luciferase reporter gene assay relative to Rosiglitazone; assay type: cell-based
T2 sequence (whole entry): T1 sequence (P37231 whole entry)
Procedure, shortened: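 Same HepG2 hPPARα or hPPARγ / PPRE3-TK-luc luciferase transactivation assay. Efficacy expressed as percent of maximal response, normalized to 100% for the reference agonist: WY-14643 for α, rosiglitazone for γ.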

[13] = test system: Mus musculus; assay: Antihyperglycemic activity in db/db mouse assessed as reduction in plasma glucose level at 1 mg/kg, po; assay type: functional; design: scale not given: the % may be the effect or the level left
[14] = test system: Mus musculus; assay: Antihyperglycemic activity in db/db mouse assessed as reduction in plasma glucose level at 0.1 mg/kg, po; assay type: functional; design: scale not given: the % may be the effect or the level left
[15] = species on record: Mus musculus; assay: Antihyperglycemic activity in db/db mouse assessed as reduction in plasma glucose level; assay type: functional
[16] = test system: Rattus norvegicus; assay: Toxicity in male Wistar rat assessed as hemoglobin level at 3 mg/kg, po measured after 28 days (reference value: 13.66 +/- 0.23 g/dl); assay type: organism-based; design: dose 3 mg/kg, route oral; conditions: in vivo, 672 h
[17] = test system: Mus musculus; assay: Hypolipidemic activity in Swiss albino mouse assessed as reduction in triglyceride level at 0.01 mg/kg, po; assay type: functional; design: scale not given: the % may be the effect or the level left
[18] = test system: Rattus norvegicus; assay: Toxicity in female Wistar rat assessed as kidney to body weight ratio at 3 mg/kg, po measured after 28 days (reference value: 0.733 +/- 0.007); assay type: organism-based; design: dose 3 mg/kg, route oral; conditions: in vivo, 672 h
[19] = test system: Rattus norvegicus; assay: Toxicity in male Wistar rat assessed as testes to body weight ratio at 3 mg/kg, po measured after 28 days (reference value: 1.075 +/-1 0.106); assay type: organism-based, Testis; design: dose 3 mg/kg, route oral; conditions: in vivo, 672 h
[20] = test system: Rattus norvegicus; assay: Toxicity in male Wistar rat assessed as liver to body weight ratio at 3 mg/kg, po measured after 28 days (reference value: 3.257 +/- 0.067); assay type: organism-based; design: dose 3 mg/kg, route oral; conditions: in vivo, 672 h
[21] = test system: Rattus norvegicus; assay: Toxicity in male Wistar rat assessed as albumin level at 30 mg/kg, po measured after 28 days (reference value: 3.66 +/- 0.10 g.dl); assay type: organism-based; design: dose 30 mg/kg, route oral; conditions: in vivo, 672 h
[22] = test system: Mus musculus; assay: Antihyperglycemic activity in db/db mouse assessed as reduction in glucose level at 3 mg/kg/day, po administered for 6 days relative to control; assay type: functional; design: scale not given: the % may be the effect or the level left
Procedure, shortened: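 Male db/db mice aged 6–8 weeks were dosed orally once daily for 6 days. Plasma glucose was then measured and expressed as % change versus vehicle-treated controls.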

[23] = Cmax in fasting Wistar rat at 30 mg/kg, po; assay type: ADME, organism-based; design: dose 30 mg/kg, route oral; conditions: in vivo
Procedure, shortened: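 Fasted male Wistar rats received one oral dose of 30 mg/kg. Plasma Cmax, T1/2 and Tmax are reported as mean ± SD of n = 3.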

[24] = test system: Rattus norvegicus; assay: Toxicity in female Wistar rat assessed as spleen to body weight ratio at 3 mg/kg, po measured after 28 days (reference value: 0.237 +/- 0.012); assay type: organism-based; design: dose 3 mg/kg, route oral; conditions: in vivo, 672 h
[25] = test system: Mus musculus; assay: Hypolipidemic activity in db/db mouse assessed as reduction in triglyceride level at 0.03 mg/kg, po; assay type: functional; design: scale not given: the % may be the effect or the level left
[26] = test system: Rattus norvegicus; assay: Toxicity in female Wistar rat assessed as SGOT level at 30 mg/kg, po measured after 28 days (reference value: 155.70 +/- 6.56 U/L); assay type: organism-based; design: dose 30 mg/kg, route oral; conditions: in vivo, 672 h
[27] = test system: Rattus norvegicus; assay: Toxicity in male Wistar rat assessed as liver to body weight ratio at 30 mg/kg, po measured after 28 days (reference value: 3.257 +/- 0.067); assay type: organism-based; design: dose 30 mg/kg, route oral; conditions: in vivo, 672 h
[28] = test system: Mus musculus; assay: Hypolipidemic activity in Swiss albino mouse assessed as reduction in triglyceride level at 0.03 mg/kg, po; assay type: functional; design: scale not given: the % may be the effect or the level left
[29] = test system: Mus musculus; assay: Hypolipidemic activity in Swiss albino mouse assessed as reduction in triglyceride level at 0.003 mg/kg, po; assay type: functional; design: scale not given: the % may be the effect or the level left
[30] = test system: Mus musculus; assay: Reduction in serum triglyceride level in Swiss albino mouse at 10 mg/kg, po administered for 6 days relative to control; assay type: functional; design: scale not given: the % may be the effect or the level left
Procedure, shortened: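 Male Swiss albino mice aged 6–8 weeks were given 10 mg/kg/day orally for 6 days. Serum triglyceride was expressed as % change versus vehicle controls, mean of n = 6.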

CCO[C@@H](Cc1ccc(OCCc2nc(-c3ccc(C)s3)oc2C)cc1)C(=O)O
Activity [1]: 3.91 g/dL | Activity [2]: 679.13 U/L | Activity [3]: 75.74 mg/dL | Ratio [4]: 0.955 | Ratio [5]: 0.501 | Activity [6]: 83.1% | Activity [7]: 52.7% | Ratio [8]: 0.176 | Activity [9]: 33.03 U/L | ED50 [10]: 0.0188 mg/kg | EC50 [11]: 18 pM | Emax [12]: 165% | Activity [13]: 59.7% | Activity [14]: 51.7% | ED50 [15]: 0.166 mg/kg | Activity [16]: 12.2 g/dL | Activity [17]: 61.9% | Ratio [18]: 0.804 | Ratio [19]: 1.152 | Ratio [20]: 7.505 | Activity [21]: 4.12 g/dL | Activity [22]: 72% | Cmax [23]: 91.7 µg/mL | Ratio [24]: 0.257 | Activity [25]: 25.9% | Activity [26]: 224 U/L | Ratio [27]: 8.099 | Activity [28]: 65.6% | Activity [29]: 41.5% | Activity [30]: 88%
